Test results published in ChEMBL document CHEMBL2021903, “3-Deoxy-3,4-dehydro analogs of XM462. Preparation and activity on sphingolipid metabolism and cell fate” (Bioorg Med Chem, 2012).
Activity calls are given as the source filed them. The rule behind the calls is not given here.

Tests used:
[1] = target: T1, Sphingomyelin phosphodiesterase (Homo sapiens) (UniProt P17405); test: Inhibition of human aSMase using 6-hexadecanoylamino-4-methylumbelliferylphosphorylcholine as substrate at 100 uM preincubated for 30 mins prior substrate addition measured after 2 hrs by spectrophotometry
T1 sequence (whole entry): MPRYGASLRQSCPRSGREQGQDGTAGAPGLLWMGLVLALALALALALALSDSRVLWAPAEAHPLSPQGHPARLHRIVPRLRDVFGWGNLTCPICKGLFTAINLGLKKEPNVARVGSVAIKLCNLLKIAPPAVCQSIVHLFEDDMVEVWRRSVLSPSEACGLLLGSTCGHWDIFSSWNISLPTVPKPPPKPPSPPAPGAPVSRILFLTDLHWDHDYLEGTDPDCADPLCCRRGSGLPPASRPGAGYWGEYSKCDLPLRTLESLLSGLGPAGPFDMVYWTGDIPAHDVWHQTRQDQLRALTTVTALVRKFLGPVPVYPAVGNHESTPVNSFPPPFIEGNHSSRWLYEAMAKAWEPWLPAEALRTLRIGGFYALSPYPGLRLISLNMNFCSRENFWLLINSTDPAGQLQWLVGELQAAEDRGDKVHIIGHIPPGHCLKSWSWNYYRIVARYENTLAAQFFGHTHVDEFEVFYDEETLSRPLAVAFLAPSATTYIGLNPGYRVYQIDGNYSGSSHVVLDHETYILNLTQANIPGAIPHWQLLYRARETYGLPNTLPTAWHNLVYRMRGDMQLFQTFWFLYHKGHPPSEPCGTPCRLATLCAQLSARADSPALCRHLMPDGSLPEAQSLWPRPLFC

A549 [2] = test: Inhibition of SM synthase in human A549 cells using CerC6NBD as substrate preincubated for 24 hrs prior substrate addition measured after 3 hrs by HPLC-FD analysis; assay type: cell-based
[3] = target: Neutral ceramidase (Homo sapiens) (UniProt Q9NR71); test: Inhibition of nCDase in Moh.pAS cells using CerC12NBD as substrate after 1 hr by HPLC-FD analysis; assay type: cell-based
Chain of Neutral ceramidase (Homo sapiens) (Q9NR71 whole entry): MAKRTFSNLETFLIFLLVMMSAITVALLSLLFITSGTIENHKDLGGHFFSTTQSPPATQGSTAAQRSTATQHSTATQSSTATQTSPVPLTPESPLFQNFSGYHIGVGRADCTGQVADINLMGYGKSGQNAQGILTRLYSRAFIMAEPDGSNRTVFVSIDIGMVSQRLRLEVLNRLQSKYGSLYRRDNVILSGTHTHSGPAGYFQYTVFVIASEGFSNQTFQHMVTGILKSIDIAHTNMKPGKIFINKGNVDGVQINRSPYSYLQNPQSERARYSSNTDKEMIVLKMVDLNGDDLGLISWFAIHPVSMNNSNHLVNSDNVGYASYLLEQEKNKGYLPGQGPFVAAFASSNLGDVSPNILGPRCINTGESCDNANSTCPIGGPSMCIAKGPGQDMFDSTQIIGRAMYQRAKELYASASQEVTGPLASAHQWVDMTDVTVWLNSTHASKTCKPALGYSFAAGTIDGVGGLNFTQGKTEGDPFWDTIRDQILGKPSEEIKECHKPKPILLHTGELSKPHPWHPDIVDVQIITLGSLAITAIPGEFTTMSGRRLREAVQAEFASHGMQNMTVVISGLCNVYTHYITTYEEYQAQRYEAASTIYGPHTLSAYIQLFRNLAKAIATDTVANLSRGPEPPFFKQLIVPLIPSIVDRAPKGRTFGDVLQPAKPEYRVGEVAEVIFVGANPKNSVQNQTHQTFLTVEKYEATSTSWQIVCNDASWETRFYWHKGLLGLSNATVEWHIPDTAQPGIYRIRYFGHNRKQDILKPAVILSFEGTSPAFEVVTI
How it was run: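 Moh. pAS cells transfected to overexpress neutral ceramidase. Lysates (sonicated in 1 mM Tris–HCl, 0.1 mM EDTA, pH 7.5) incubated 1 h, 37 °C, with 5 µM CerC12NBD in 25 mM Tris–HCl pH 7.5, 1% sodium cholate, ±50 µM compound. Intact cells treated 4 h with 50 µM compound before lysis and assay. Read-out HPLC-fluorescence.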

Acid ceramidase [4] = target: T2, Acid ceramidase (Homo sapiens, UniProt Q13510); test: Inhibition of aCDase in Moh.pAS AcCer10X cells using RBM14C12 as substrate after 1 hr by HPLC-FD analysis; assay type: cell-based
T2 sequence (Q13510 whole entry): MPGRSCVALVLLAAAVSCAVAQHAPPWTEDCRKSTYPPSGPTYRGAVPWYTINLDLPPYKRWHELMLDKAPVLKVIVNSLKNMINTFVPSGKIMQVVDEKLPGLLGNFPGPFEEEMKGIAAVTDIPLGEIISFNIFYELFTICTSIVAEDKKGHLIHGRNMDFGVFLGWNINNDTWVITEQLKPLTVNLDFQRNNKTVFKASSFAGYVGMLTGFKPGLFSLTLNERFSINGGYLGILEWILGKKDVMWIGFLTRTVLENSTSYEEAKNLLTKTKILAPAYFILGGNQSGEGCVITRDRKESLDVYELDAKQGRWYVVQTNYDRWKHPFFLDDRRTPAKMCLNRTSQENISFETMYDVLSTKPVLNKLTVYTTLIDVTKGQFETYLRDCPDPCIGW

Acid ceramidase [5] = target: T2, Acid ceramidase; test: Inhibition of aCDase using RBM14C12 as substrate after 1 hr by HPLC-FD analysis
A549 [6] = test: Cytotoxicity against human A549 cells after 24 hrs by MTT assay; assay type: functional; settings: A549, 24 h, read-out: LD50 (the source's name)
A549 [7] = test: Effect on sphingolipidome in human A549 cells assessed as increase in total ceramides at 10 uM after 24 hrs by UPLC-TOF analysis; assay type: functional, cell-based
How it was run: (§1)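 Cells incubated with compound at 10 µM, 24 h (A549) or 14 h (HCT116); lipids then extracted and profiled. Long-chain bases and phosphates were read by LC-MS/MS (positive electrospray, selected reaction monitoring, C17-dihydrosphingosine and C17-dihydrosphingosine-1-phosphate transitions monitored). Amounts expressed as pmol per 10⁶ cells. Mean ± SD of triplicates; unpaired two-tailed t-test versus control.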

[8] = target: T3, Ceramide glucosyltransferase (Homo sapiens) (UniProt Q16739); test: Inhibition of GlcCer synthase in human A549 cells using CerC6NBD as substrate preincubated for 24 hrs prior substrate addition measured after 3 hrs by HPLC-FD analysis; assay type: cell-based
T3 sequence (whole entry): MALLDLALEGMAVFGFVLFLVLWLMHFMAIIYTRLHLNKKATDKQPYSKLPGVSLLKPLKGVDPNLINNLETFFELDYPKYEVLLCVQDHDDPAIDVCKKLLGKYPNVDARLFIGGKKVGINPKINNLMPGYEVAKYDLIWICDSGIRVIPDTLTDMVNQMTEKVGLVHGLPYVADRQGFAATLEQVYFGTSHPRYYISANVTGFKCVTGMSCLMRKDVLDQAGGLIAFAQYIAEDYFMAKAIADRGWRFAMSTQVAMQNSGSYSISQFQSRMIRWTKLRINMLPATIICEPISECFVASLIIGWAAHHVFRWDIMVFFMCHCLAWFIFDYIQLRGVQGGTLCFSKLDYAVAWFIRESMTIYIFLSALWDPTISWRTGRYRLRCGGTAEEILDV

A549 [9] = test: Effect on sphingolipidome in human A549 cells assessed as increase in dihydroceramide per 10^6 cells at 10 uM after 24 hrs by UPLC-TOF analysis relative to control (reference value: 6.5 +/- 0.42 pmol/10^6 cells); assay type: functional; how it was run: as §1
[10] = target: T4, Lysosomal acid glucosylceramidase (Homo sapiens) (UniProt P04062); test: Inhibition of human glucocerebrosidase using 4-methylumbelliferyl beta-D-glucoside as substrate at 100 uM preincubated prior substrate addition measured after 45 mins by spectrophotometry
T4 sequence (whole entry): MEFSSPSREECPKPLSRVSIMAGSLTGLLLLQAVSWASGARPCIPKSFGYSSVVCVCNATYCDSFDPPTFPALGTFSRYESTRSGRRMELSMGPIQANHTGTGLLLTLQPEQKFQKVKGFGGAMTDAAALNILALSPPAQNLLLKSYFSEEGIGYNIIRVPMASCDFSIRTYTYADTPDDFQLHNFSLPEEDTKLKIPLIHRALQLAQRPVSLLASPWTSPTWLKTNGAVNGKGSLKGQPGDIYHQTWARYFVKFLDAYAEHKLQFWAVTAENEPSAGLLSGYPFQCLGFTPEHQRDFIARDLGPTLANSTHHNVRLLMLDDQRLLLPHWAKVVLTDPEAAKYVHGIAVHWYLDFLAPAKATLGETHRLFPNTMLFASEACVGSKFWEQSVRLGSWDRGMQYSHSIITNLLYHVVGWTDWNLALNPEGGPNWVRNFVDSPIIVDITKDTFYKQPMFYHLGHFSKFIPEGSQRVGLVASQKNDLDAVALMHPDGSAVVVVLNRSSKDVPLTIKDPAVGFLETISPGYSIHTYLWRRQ

Compound	inhibition [1]	inhibition (A549 [2])	inhibition [3]	IC50 (Acid ceramidase [4])	IC50 (Acid ceramidase [5])	CC50 (A549 [6])	Activity (A549 [7])	inhibition [8]	Activity (A549 [9])	inhibition [10]
CCCCCCCCCCCCCS/C=C/[C@H](CO)NC(=O)C(C)(C)C	inactive	inactive	inactive	51 µM	51 µM	24 µM	inactive	inactive	12.4 pmol	inactive
CCCCCCCCCCCCCS/C=C/[C@H](CO)NC(=O)CCCCCCC	inactive	inactive	inactive	77 µM	77 µM	19 µM	inactive	inactive	22.9 pmol	inactive
CCCCCCCCCCCCCS/C=C/[C@H](CO)NC(=O)c1ccc(C(C)(C)C)cc1	inactive	inactive	inactive	315 µM	315 µM	76 µM	inactive	inactive	inactive	inactive
